Source: PubChem BioAssay
HNF4A DNA FP = change in binding of human HNF4 alpha to DNA; HNF4a-FITC DNA binding, fluorescence polarization, 1 h; activity change, % at 10 µM; hit rate 0.3% among 360,000; in the data active = activity change above about 30%, passing the limit was not always enough
CRFR2-BP ag = agonists of human CRF-binding protein/CRF-R2 receptor complex; HEK293 CRF-R2/CRF-BP, calcium dye fluorescence (FLIPR); percent of saturating CRF peptide response; activation, % at 13.2 µM; hit rate 0.46% among 350,000; AID 588473;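 active = activation of at least 50%, plus an integration ratio under a set limit after plate pattern correction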;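 note: plate controls were neutral control wells without compound for no effect and CRF at EC100 for full effect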
CSN inh = blocks human CSN-mediated cullin deneddylation; Q92905; Purified CSN, SCF-Nedd8-OG deneddylation, fluorescence polarization; inhibition, % at 12.5 µM; hit rate 0.38% among 360,000; AID 651999;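 active = pattern-corrected inhibition above about 35%, with an unprinted fluorescence ratio check between 0.5 and 1.5, limit read from the data, passing the limit was not always enough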;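 note: 0% = enzyme with substrate and 100% = substrate without enzyme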
Target sequence (Q92905 whole entry, looked up, one chain of several): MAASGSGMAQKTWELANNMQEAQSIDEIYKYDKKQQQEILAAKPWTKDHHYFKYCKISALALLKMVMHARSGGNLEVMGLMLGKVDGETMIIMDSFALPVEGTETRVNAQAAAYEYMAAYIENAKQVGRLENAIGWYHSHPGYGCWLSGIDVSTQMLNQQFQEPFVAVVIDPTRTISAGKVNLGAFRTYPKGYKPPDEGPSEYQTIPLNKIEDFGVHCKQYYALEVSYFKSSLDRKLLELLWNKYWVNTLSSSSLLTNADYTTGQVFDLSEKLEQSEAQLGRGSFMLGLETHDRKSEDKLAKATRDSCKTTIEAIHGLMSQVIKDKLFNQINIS
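Assay system: purified human Csn5 enzyme expressed in HEK293T cells; measure: % inhibition; also added: SCFSkp2-Nedd8OG substrate at 10 nM final; technique: fluorescence polarization; times: reaction 90 min, room temperature; medium: Tris buffer pH 7.5, NaCl, DTT, Tween-20, trehalose, ovalbumin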
TPT1 inhibitor = blocks Candida albicans tRNA 2'-phosphotransferase; recombinant caTPT1, FP RNA substrate dephosphorylation; inhibition, % at 5 µM; hit rate 0.81% among 300,000;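 active = inhibition above the mean of all tested compounds plus 3 SD, set per screening campaign, cut at about 24% in these data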;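 note: plate controls were DMSO alone for no effect and ferristatin control at 100 nM for full effect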
Rpn11 inh = blocks the human proteasome subunit Rpn11; human 26S proteasome, Ub4-pepOG fluorescence polarization; 20S core pre-blocked with epoxomicin; calls only at 20 µM; hit rate 0.59% among 360,000; AID 588493;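 active = inhibition at 20 µM, scaled to each plate's controls, above about 33%, limit read from the data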
CRFBP-R2 block = antagonists of CRF-binding protein/CRF-R2 receptor complex; HEK293 CRF-R2/CRF-BP, CRF-induced calcium fluorescence; inhibition, % at 11.8 µM; hit rate 0.59% among 350,000;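 active = inhibition of the ligand-induced calcium signal above about 50% at the single tested concentration, limit read from the data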
caTPT1 confirm = confirmation of Candida albicans TPT1 inhibitors; hit rate 74% among 2,400; recombinant caTPT1, fluorescence polarization, RNase T1 coupled; inhibition, % at 5 µM; shares compounds with TPT1 inhibitor;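 active = inhibition above the primary screen limit, the mean inhibition of all tested compounds plus 3 SD, cut at about 25% in these data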
RNase T1 inh = blocks Aspergillus oryzae RNase T1, a TPT1 counter-screen | shares compounds with TPT1 inhibitor | RNase T1 cleavage, fluorescence polarization, 1536-well | inhibition, % at 5 µM | hit rate 83% among 2,400 | AID 2153;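 active = inhibition above the solvent-only control well mean plus 3 SD, limit set per screening run, cut at about 23% in these data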;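 note: plate controls were DMSO wells with enzyme for no effect and wells without RNase T1 for full effect; inhibitors block cleavage so intact labeled substrate keeps polarization high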
Target sequence (P00651 whole entry, looked up): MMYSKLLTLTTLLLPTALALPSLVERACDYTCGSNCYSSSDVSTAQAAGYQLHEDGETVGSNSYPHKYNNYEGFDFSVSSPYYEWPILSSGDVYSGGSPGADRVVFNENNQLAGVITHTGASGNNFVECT
* = called active by the depositor; i = inactive; · = not tested or not shown; + = active, no number. Only some compounds are listed: those with a hit (about 2.3% of all), similar ones and a draw of the others.

SMILES	HNF4A DNA FP	CRFR2-BP ag	CSN inh	TPT1 inhibitor	Rpn11 inh	CRFBP-R2 block	caTPT1 confirm	RNase T1 inh
COc1cccc(/C=C/C(=O)c2c(O)cc(C)oc2=O)c1O	-2.1	0.5	3.9	32.6*	i	-0.3	2.1	6.8
CC[C@@]1(O)C(=O)OCc2c1cc1n(c2=O)Cc2cc3c(N)cccc3nc2-1	-6.9	0.2	1.9	-4.1	i	11.5	·	·
Cc1ccc(S(=O)(=O)N/N=C/c2ccc(C(=O)O)cc2)cc1	1.2	0.2	-0.5	6.3	i	1.5	·	·
NNc1nc(-c2ccccc2Cl)nc2ccccc12	1.4	4.1	4.8	31.1*	i	9.7	20.2	33.1*
Cc1[nH]nc2c1C(Cc1ccccc1)C(C#N)=C(N)O2 (stereo unspecified)	0.7	0.2	1.6	-3.7	i	-20.5	·	·
Cc1c(C(=O)N(C)C(C)c2ccccn2)oc2c(F)cccc12 (stereo unspecified)	-2.3	-2.3	5.1	0.0	i	-3.1	·	·
CCCCN(C(=O)c1ccc([N+](=O)[O-])o1)c1c(N)n(CC(C)C)c(=O)[nH]c1=O	-1.1	·	2.8	-6.4	i	·	·	·
Cc1ccc(/C=C2/C(=O)ON=C2c2ccccc2)o1	-6.3	30.6	16.7	33.7*	i	-38.1	16.7	25.2*
CCc1nnc(NS(=O)(=O)c2ccc(NC(=S)NC(=O)/C=C/c3ccc(OC)cc3)cc2)s1	-5.8	-2.6	12.0	0.1	i	43.5	·	·
CC(C)(C)CC(=O)Nc1nn[nH]n1	0.9	1.1	-5.7	26.6*	i	14.0	6.3	9.9
CC1C/C(=C/c2ccncc2)C(=O)/C(=C/c2ccncc2)C1 (stereo unspecified)	0.2	-1.7	17.8	3.4	i	18.4	·	·
CCN(CC)c1ccc(/C=N/OCC(=O)Nc2cccc(C)c2)cc1	30.3	10.9	18.6	33.9*	·	4.2	43.4*	56.1*
CCN1/C(=C/c2cc[n+](CCCS(=O)(=O)[O-])c3ccccc23)Sc2ccccc21	28.4	1.8	14.0	48.1*	i	9.2	37.3*	52.3*
Cc1ccnc(N/C=C(\C#N)c2nc(-c3cccc(Br)c3)cs2)c1	-13.1	236.8*	-71.6	29.5*	·	-249.8	26.4*	40.4*
NC(=O)CCSC(=S)N1CCOCC1	-3.9	2.4	-7.4	-6.2	i	-9.9	·	·
CN1/C(=C/c2cccc[n+]2CCO)Sc2ccccc21	5.0	5.7	-2.2	2.5	i	-1.4	·	·
CSc1ccc(-c2cc(=O)c3ccccc3o2)cc1	2.6	-1.5	-5.5	6.6	i	-36.3	·	·
CCCCNC(=S)NNC(=O)c1csc(C)c1	3.1	-3.6	-2.8	-0.1	i	22.1	·	·
COc1ccccc1Nc1nc(-c2c(C)[nH]c3ccccc23)cs1	4.4	-2.5	6.2	6.2	i	15.4	·	·
COc1cc(/C=C2\C(=O)ON=C2c2ccccc2)cc(Br)c1O	2.3	20.2	10.5	42.7*	i	-44.1	137.6*	139.1*
COc1ccc(/C=C2\CC/C(=C\c3ccc(OC)c(OC)c3)C2=O)cc1OC	6.5	4.0	15.3	2.9	i	26.8	·	·
CC(C)CC1C(C#N)=C(N)SC(N)=C1C#N	106.6	50.2*	75.2	70.4*	·	-56.4	86.6*	94.5*
Cc1[nH]c2ccccc2c1/C=N/NC(=S)NC(C)C	14.7	1.4	10.8	25.4*	i	-26.6	38.8*	44.9*
Cn1cccc1/C=C1\SC(=S)N(NC(=O)c2ccc(F)cc2)C1=O	90.9*	5.0	54.0*	96.8*	·	-6.9	111.0*	118.2*
Cc1ccc2c(nc3s/c(=C/c4cccs4)c(=O)n32)c1C	6.0	-1.6	4.2	·	i	19.0	·	·
SMILES	HNF4A DNA FP	CRFR2-BP ag	CSN inh	TPT1 inhibitor	Rpn11 inh	CRFBP-R2 block	caTPT1 confirm	RNase T1 inh
CCOc1cc(/C=C2/C(=O)NN(c3cccc(Cl)c3)C2=O)ccc1O	2.0	-3.1	6.7	42.8*	i	-0.8	66.1*	84.4*
Cc1cccc(/N=C/c2nc(-c3ccccc3Br)oc2O)n1	-1.0	-1.0	1.4	2.7	i	-23.0	·	·
Nc1nonc1-n1nnc(C(=O)N/N=C\c2cccc(Cl)c2)c1CN1CCOCC1	1.8	-1.1	-1.7	-5.7	i	-2.8	·	·
O=S(=O)(c1ccc(Cl)cc1)N1CCCc2ccccc21	3.1	0.2	-0.8	0.2	i	25.1	·	·
CCOc1ccc(NC(=O)C2C3CC/C=C\CCC32)cc1 (stereo unspecified)	1.3	-0.5	-6.5	-2.6	i	0.0	·	·
Cc1ccc(S(=O)(=O)N2CCC(C)CC2)cc1[N+](=O)[O-]	-0.4	-0.2	2.2	·	i	4.4	·	·
O=c1[nH]ncc2c3ccccc3n(Cc3cccc(Cl)c3)c12	62.8*	1.6	22.5	69.2*	·	-37.6	156.8*	136.8*
O=C(O)Cc1sc(N/N=C\c2ccncc2)nc1-c1ccccc1	21.4	33.8	33.6	51.6*	·	-30.9	43.0*	50.6*
Cc1cccc(NC(=O)CSCc2cc(=O)n3ccsc3n2)c1C	-1.4	0.3	5.2	1.0	i	-4.6	·	·
CN(CC1CCN(CCc2cccc(C(F)(F)F)c2)CC1)C(=O)c1ccc(F)cc1F	1.7	-1.4	0.2	-2.1	i	1.2	·	·
O=C(N/C=C/c1ccco1)OCc1ccccc1	13.8	-1.5	2.9	30.9*	+	-3.0	18.6	30.7*
Cc1sc(-n2c(C)cc(/C=C3\SC(=S)NC3=O)c2C)c(C#N)c1C	66.9*	5.6	34.8	44.9*	·	-50.3	60.3*	74.8*
Cc1ccc(C)c(N2C(=N)S/C(=C\c3ccc(-c4ccccc4C(=O)O)o3)C2=O)c1	18.2	11.4	3.5	58.9*	i	-28.2	40.6*	53.0*
COc1ccc(-n2c(C)cc(/C=C3\SC(=S)N(Cc4ccco4)C3=O)c2C)cc1	54.3*	24.9	29.6	122.3*	·	-40.6	121.8*	123.0*
N#CC1=C(N)SC(N)=C(C#N)C1Cc1ccccc1	114.1	47.2	50.9	63.2*	·	-42.1	49.8*	59.5*
CC(C)CSC1=NSC2=NC(=O)/C(=C\c3coc4ccccc4c3=O)C(=N)N12	1.9	313.6*	-74.9	42.9*	i	-332.8	10.4	26.4*
